Values belong to the compound of their own block, whether it stands above or below them.
Legend:
[1] = Half life in dog; assay type: ADME, organism-based, Canis lupus familiaris; details: in vivo
Mus musculus [2] = experiment: Antiarrhythmic activity in sc dosed Swiss albino mouse assessed as protection against chloroform-induced fibrillation relative to lidocaine; assay type: functional, Heart
Method in brief: (§1)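 Mice (18–25 g) were dosed and observed for signs of toxicity. Twenty minutes after dosing they were exposed to CHCl3 vapor until respiration ceased, and ventricular fibrillation was scored by inspecting the opened thorax.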

Mus musculus [3] = experiment: Toxicity in Swiss albino mouse assessed as induction of convulsions at 100 mg/kg, sc relative to control; assay type: organism-based; set-up: dose 100 mg/kg, route subcutaneous; details: in vivo
Method in brief: (§2)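 Single preliminary dose of 100 mg/kg. Mice (18–25 g) were watched for overt CNS toxicity signs, including convulsions, ataxia and loss of righting reflex, during the 20 min between treatment and exposure to CHCl3 vapor.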

Canis familiaris [4] = experiment: Antiarrhythmic activity in coronary ligated dog assessed as reduction of mean arterial blood pressure at 0.5 mg/kg, iv measured for 5 mins relative to control; assay type: functional, Canis lupus familiaris, Artery
[5] = Half life in human; assay type: ADME, organism-based; details: in vivo
Mus musculus [6] = experiment: Toxicity in Swiss albino mouse assessed as induction of ataxia at 100 mg/kg, sc relative to control; assay type: organism-based; set-up: dose 100 mg/kg, route subcutaneous; details: in vivo; method in brief: as §2
Canis familiaris [7] = experiment: Antiarrhythmic activity in iv dosed coronary ligated dog assessed as concentration required to reduce ventricular ectopic beats to <5% of total ventricular beats measured for 5 mins; assay type: functional, Canis lupus familiaris, Heart
Method in brief: (§3)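 Clearing was defined as less than 5% ectopic beats for 5 min, and the infusion was shut off at clearing or when toxicity appeared. Doses are in mmol/kg, reported as means with standard deviations over the experiments.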

Mus musculus [8] = experiment: Antiarrhythmic activity in sc dosed Swiss albino mouse assessed as protection against chloroform-induced fibrillation relative to control; assay type: functional; details: Heart; method in brief: as §1
Canis familiaris [9] = experiment: Antiarrhythmic activity in coronary ligated dog assessed as reduction of ventricular ectopic beats to <5% of total ventricular beats at 0.5 mg/kg, iv measured for 5 mins relative to control; assay type: functional, Canis lupus familiaris, Heart; set-up: scale not given: the % may be the effect or the level left
Canis familiaris [10] = experiment: Toxicity in iv dosed coronary ligated dog assessed as concentration required to cause convulsions; assay type: organism-based, Canis lupus familiaris; details: in vivo; method in brief: as §3
[11] = Oral bioavailability in dog; assay type: ADME, organism-based, Canis lupus familiaris; details: in vivo
Canis familiaris [12] = experiment: Antiarrhythmic activity in coronary ligated dog assessed as reduction of ventricular rates at 0.5 mg/kg, iv measured for 5 mins relative to control; assay type: functional, Canis lupus familiaris, Heart
Mus musculus [13] = experiment: Toxicity in Swiss albino mouse assessed as induction of loss of righting reflex at 100 mg/kg, sc relative to control; assay type: organism-based; set-up: dose 100 mg/kg, route subcutaneous; details: in vivo; method in brief: as §2
Mus musculus [14] = experiment: Antiarrhythmic activity in Swiss albino mouse assessed as protection against chloroform-induced fibrillation at 100 mg/kg, sc relative to control; assay type: functional, Heart; details: route subcutaneous
Method in brief: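 Mice (18–25 g) were dosed and exposed to CHCl3 vapor 20 min later until respiration ceased. Presence or absence of ventricular fibrillation was judged through the opened thorax, and protection was scored as the fraction of animals free of fibrillation. A preliminary 100 mg/kg dose was used to estimate doses for the full screen.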

Canis familiaris [15] = experiment: Toxicity in iv dosed coronary ligated dog assessed as concentration required to cause mortality; assay type: organism-based, Canis lupus familiaris; details: in vivo
Method in brief: (§4)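 Dogs with ventricular arrhythmias from coronary artery ligation (Harris method) received drug by infusion, with the ectopic beat incidence monitored. Clearing was defined as less than 5% ectopic beats for 5 min. Infusion was stopped at clearing or when toxicity was observed. The dose was recorded at the time of the endpoint. Mortality was noted, including death after the end of infusion.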

Canis familiaris [16] = experiment: Toxicity in iv dosed coronary ligated dog assessed as concentration required to cause mortality measured 87 mins after end of infusion; assay type: organism-based, Canis lupus familiaris; details: in vivo, 1.45 h; method in brief: as §4

half-life [1]: 4.7 h | half-life [5]: 11 h | bioavailability [11]: 80%
Compound: Cc1cccc(C)c1NC(=O)C(C)N.Cl (racemic) [TOCAINIDE HYDROCHLORIDE]
Ratio ED50 (Mus musculus [2]): 0.2 | Activity (Mus musculus [3]): 0% | Activity (Canis familiaris [4]): 108 Torr | Activity (Mus musculus [6]): 10% | Activity (Canis familiaris [7]): 0.32 mmol/kg | ED50 (Mus musculus [8]): 1300 µmol/kg | Activity (Canis familiaris [9]): 2% | Activity (Canis familiaris [10]): 0.3 mmol/kg | Activity (Canis familiaris [12]): 148 bpm | Activity (Mus musculus [13]): 0% | Activity (Mus musculus [14]): 20%

Compound: Cc1cccc(C)c1NC(=O)C(N)c1ccccc1.Cl (stereo unspecified)
Ratio ED50 (Mus musculus [2]): 1.2 | Activity (Mus musculus [3]): 100% | Activity (Mus musculus [6]): 100% | ED50 (Mus musculus [8]): 220 µmol/kg | Activity (Mus musculus [13]): 100% | Activity (Mus musculus [14]): 80%

half-life [1]: 1.5 h
Compound: CCC(N)C(=O)Nc1c(C)cccc1C.Cl (stereo unspecified)

Compound: CCc1cccc(CC)c1NC(=O)C(C)N.Cl (stereo unspecified)
Ratio ED50 (Mus musculus [2]): 0.5 | Activity (Mus musculus [3]): 10% | Activity (Canis familiaris [4]): 140 Torr | Activity (Mus musculus [6]): 100% | Activity (Canis familiaris [15]): 0.45 mmol/kg | Activity (Canis familiaris [7]): 0.26 mmol/kg | ED50 (Mus musculus [8]): 530 µmol/kg | Activity (Canis familiaris [9]): 2% | Activity (Canis familiaris [10]): 0.23 mmol/kg | Activity (Canis familiaris [12]): 124 bpm | Activity (Mus musculus [13]): 0% | Activity (Mus musculus [14]): 20%

Compound: CCc1cccc(C)c1NC(=O)CN.Cl
Ratio ED50 (Mus musculus [2]): 0.2 | Activity (Mus musculus [3]): 0% | Activity (Mus musculus [6]): 100% | ED50 (Mus musculus [8]): 1300 µmol/kg | Activity (Mus musculus [13]): 0% | Activity (Mus musculus [14]): 20%

Compound: Cc1cccc(C)c1NC(=O)[C@@H](C)N.Cl
Ratio ED50 (Mus musculus [2]): 0.3 | Activity (Mus musculus [3]): 0% | Activity (Canis familiaris [4]): 105 Torr | Activity (Mus musculus [6]): 70% | Activity (Canis familiaris [7]): 0.31 mmol/kg | ED50 (Mus musculus [8]): 930 µmol/kg | Activity (Canis familiaris [9]): 0% | Activity (Canis familiaris [10]): 0.21 mmol/kg | Activity (Canis familiaris [12]): 123 bpm | Activity (Mus musculus [13]): 0% | Activity (Mus musculus [14]): 10%

Compound: CCc1cccc(CC)c1NC(=O)C(N)CC.Cl (stereo unspecified)
Ratio ED50 (Mus musculus [2]): 1.2 | Activity (Mus musculus [3]): 100% | Activity (Mus musculus [6]): 100% | ED50 (Mus musculus [8]): 230 µmol/kg | Activity (Mus musculus [13]): 0% | Activity (Mus musculus [14]): 100%

Compound: CCN(CC)CC(=O)Nc1c(C)cccc1C.Cl
Activity (Mus musculus [3]): 100% | Activity (Canis familiaris [4]): 101 Torr | Activity (Mus musculus [6]): 100% | Activity (Canis familiaris [7]): 0.21 mmol/kg | ED50 (Mus musculus [8]): 260 µmol/kg | Activity (Canis familiaris [9]): 4% | Activity (Canis familiaris [10]): 0.27 mmol/kg | Activity (Canis familiaris [12]): 133 bpm | Activity (Mus musculus [13]): 100% | Activity (Mus musculus [14]): 100%

Compound: CCc1cccc(CC)c1NC(=O)CN.Cl
Ratio ED50 (Mus musculus [2]): 0.2 | Activity (Mus musculus [3]): 0% | Activity (Mus musculus [6]): 100% | ED50 (Mus musculus [8]): 1200 µmol/kg | Activity (Mus musculus [13]): 0% | Activity (Mus musculus [14]): 10%

Compound: Cc1cccc(C)c1NC(=O)CN.Cl
half-life [1]: 3.7 h | Ratio ED50 (Mus musculus [2]): 0.3 | Activity (Mus musculus [3]): 0% | Activity (Canis familiaris [4]): 85 Torr | Activity (Mus musculus [6]): 0% | Activity (Canis familiaris [7]): 0.48 mmol/kg | ED50 (Mus musculus [8]): 900 µmol/kg | Activity (Canis familiaris [9]): 0% | Activity (Canis familiaris [10]): 0.48 mmol/kg | Activity (Canis familiaris [16]): 0.56 mmol/kg | Activity (Canis familiaris [12]): 123 bpm | Activity (Mus musculus [13]): 0% | Activity (Mus musculus [14]): 10%

Compound: Cc1cccc(C)c1NC(=O)[C@H](C)N.Cl
Ratio ED50 (Mus musculus [2]): 0.1 | Activity (Mus musculus [3]): 0% | Activity (Canis familiaris [4]): 85 Torr | Activity (Mus musculus [6]): 0% | Activity (Canis familiaris [7]): 0.11 mmol/kg | ED50 (Mus musculus [8]): 3100 µmol/kg | Activity (Canis familiaris [9]): 0% | Activity (Canis familiaris [12]): 99 bpm | Activity (Mus musculus [13]): 0% | Activity (Mus musculus [14]): 0%

Compound: Cc1cc(C)c(NC(=O)CN)c(C)c1.Cl
Ratio ED50 (Mus musculus [2]): 0.3 | Activity (Mus musculus [3]): 80% | Activity (Mus musculus [6]): 100% | ED50 (Mus musculus [8]): 790 µmol/kg | Activity (Mus musculus [13]): 0% | Activity (Mus musculus [14]): 10%

Source: ChEMBL document CHEMBL3244390, “New antiarrhythmic agents. 1. Primary alpha-amino anilides” (J Med Chem, 1979)
